# Source: PubChem
# FN deposit inh – inhibitors of fibronectin matrix deposition, primary screen, AH1F cells, Alexa488-fibronectin fluorescence, plate reader | AH1F fibroblasts, overnight | inhibition, % at 12.6 µM | 350,000 tested, 0.086% active | AID 743247, 2014;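 active means mean inhibition across replicates of 30% or more, regardless of how many single replicates reach that level; inconclusive means mean under 30% yet at least half of replicates reach 30%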;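 further: positive control wells lacked labelled fibronectin entirely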
#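 Test system: AH1F fibroblast monolayer depositing Alexa488-labelled fibronectin into matrix. Input: 10000 cells per well. Technique: fluorescence, ex 485 nm, em 525 nm. Buffer or medium: DMEM plus 2% serum, read in PBS. Timing: 1 h cell adhesion before compound, then overnight fibronectin incubation. Compound: single dose, pinned. Read-out basis: inhibition from reduced deposited-fibronectin fluorescence.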
# ARNT-TACC3 inh – disruptors of ARNT/TACC3 protein interaction, primary screen, biochemical, AlphaScreen, single concentration; AlphaScreen His-ARNT PAS-B/GST-TACC3 binding, luminescence; TACC3 fragment carries E629A point mutation; 390,000 tested, 0.66% active; inhibition, % at 9.99 µM;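 active means mean inhibition of replicates at least 50% and at least half of replicates each reaching 50%; inconclusive means half or more replicates reach 50% but mean below 50%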;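 further: 0% = complete ARNT plus TACC3 wells and 100% = ARNT alone without TACC3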
# DENV2 CPE rescue – inhibitors of DENV2 cytopathic effect, primary screen, cell-based, plate reader, single concentration. DENV2-infected cells, cytopathic effect rescue. CPE inhibition, % at 9.99 µM. 350,000 tested, 1.7% active. AID 651640, 2012; in the data active means CPE inhibition above about 20%, passing the limit was not always enough; inconclusive means no clear call, values can overlap the other calls; tested in BHK-21 cells;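 further: 0% = median of neutral control wells and 100% = median of positive control wells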
# FGF22 binding – binders of human FGF22 protein, primary screen, FGF22 synaptogenesis inhibitor project, biophysical, thermal shift, single point. Fibroblast growth factor 22 (Homo sapiens), Q9HCT0. recombinant FGF22 thermal shift, SYPRO orange fluorescence; percent of sucrose octasulfate shift, DMSO zero. activity (Tm shift, normalised), % at 9.99 µM. 340,000 tested, 1.5% active. AID 651658, 2012;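 active means mean Tm shift, scaled 0 neutral to 100 positive control, at about 1.3% or above, every replicate too, limit read from the data; inconclusive means no clear call, values can overlap the other calls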
# Target sequence (Q9HCT0 whole entry, looked up): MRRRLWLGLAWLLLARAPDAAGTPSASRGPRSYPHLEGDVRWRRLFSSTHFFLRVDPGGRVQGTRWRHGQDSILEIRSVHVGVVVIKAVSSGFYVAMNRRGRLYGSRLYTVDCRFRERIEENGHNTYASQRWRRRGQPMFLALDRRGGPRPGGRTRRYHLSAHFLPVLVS
# XiGFP reactiv – activators of inactive X chromosome reactivation, primary screen, imaging, XiGFP fibroblasts, GFP high-content imaging, set 2; XiGFP mouse fibroblasts, % GFP-positive cells imaging, 3 d; cells co-treated with 5-aza-dC sensitizer; scaled so ellipticine positive control = 100%; activation, % at 7.58 µM; 360,000 tested, 0.055% active;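 active means mean normalized replicate activation at least 10% and every replicate at or above 10%; inconclusive means only one of the two criteria met; inactive means mean below 10% and not all replicates reach 10%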;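 further: 0% = median of on-plate neutral control wells and 100% = ellipticine 6 µM median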
#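 Assay system: SV40-immortalized XiGFP fibroblast cells, line 68-5-11; buffer or medium: DMEM plus 5-aza-dC sensitizer; compound: one concentration, pinned; timing: compounds 3 days, fix/stain 15 min at room temperature; benchmarks: positive control ellipticine, 6 µM final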
# SIRT5 inh – SIRT5 desuccinylase inhibitors, primary screen, biochemical, fluorescence imaging, single point, set 5; NAD-dependent protein deacylase sirtuin-5, mitochondrial (Homo sapiens), Q9NXA8; Purified SirT5, succinyl-peptide AMC, trypsin-coupled fluorescence; inhibition, % at 15 µM; 330,000 tested, 1.1% active; in the data active means inhibition above about 15%; inconclusive means no clear call, values can overlap the other calls
# Target sequence (Q9NXA8 whole entry, looked up): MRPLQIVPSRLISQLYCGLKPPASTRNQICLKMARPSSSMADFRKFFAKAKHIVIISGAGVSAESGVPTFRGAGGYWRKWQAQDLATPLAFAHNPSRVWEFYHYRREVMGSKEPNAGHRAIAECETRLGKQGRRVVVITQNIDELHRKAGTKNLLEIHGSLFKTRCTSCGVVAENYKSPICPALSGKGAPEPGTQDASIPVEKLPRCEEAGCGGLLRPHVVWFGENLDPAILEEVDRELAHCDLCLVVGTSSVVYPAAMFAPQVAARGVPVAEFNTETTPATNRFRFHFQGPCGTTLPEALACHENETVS
# Numbers without * were called inactive; i = inactive; ? = inconclusive; . = no result given; ! = not active in a repeat. An excerpt weighted towards active compounds, which were near 3.8% of everything screened.
SMILES,FN deposit inh,ARNT-TACC3 inh,DENV2 CPE rescue,FGF22 binding,XiGFP reactiv,SIRT5 inh
Cc1ccc(C(=O)Nc2nnc(-c3ccco3)o2)cc1C,-2.1,21.3,.,.,0.2,.
CCOC(=O)C(=CNc1ccc(Cl)cn1)C(=O)OCC,0.7,-7.6,66.6*,0.2,0.0,.
C[C@@H]1CCCCO[C@H](CN(C)CC2CC2)[C@H](C)CN([C@@H](C)CO)C(=O)c2cc(NS(=O)(=O)c3cccs3)ccc2O1,.,.,41.6*,0.1,0.3,4.8
CO[C@H]1CN(C)C(=O)c2ccc(NC(=O)Nc3cccc(F)c3)cc2OC[C@H](C)N(C(=O)Nc2c(C)noc2C)C[C@H]1C,-2.5,9.2,6.1,0.2,-0.1,.
C[C@@H]1CN([C@@H](C)CO)C(=O)c2cc(NS(=O)(=O)c3cn(C)cn3)ccc2O[C@H]1CN(C)C(=O)NC1CCCCC1,-0.7,-2.6,45.0*,-0.1,0.0,2.9
O=C(Cc1cccs1)Nc1cccc([N+](=O)[O-])c1,7.4,15.7,6.3,43.4*,0.0,-3.2
COC(C(=O)NCc1ccc(C)cc1)c1ccccc1 (stereo not given),1.7,4.2,8.0,43.2*,?,1.2
C[C@H](CO)N1C[C@H](C)[C@H](CN(C)C(=O)CN(C)C)Oc2cc(C#CC3CC3)ccc2S1(=O)=O,.,3.4,-6.9,-0.1,-1.1,-0.2
COc1ccc(C#Cc2ccc([C@H]3[C@H]4CN(C(=O)Nc5ccccc5F)CC(=O)N4[C@H]3CO)cc2)cc1,.,.,6.9,.,0.4,11.6
O=C(N[C@H]1CC[C@@H](CCNS(=O)(=O)c2ccc(F)cc2)O[C@@H]1CO)c1cccnc1,.,-4.7,-3.8,-0.1,0.2,0.5
O=C(c1cccs1)c1coc2ccc(O)c(CN3CCOCC3)c12,.,33.1,.,.,.,29.1*
CC(C)N(C[C@H]1N[C@H](CO)[C@@H]1c1ccc(C2=CCCCC2)cc1)C(=O)CN(C)C,-5.7,.,-19.0,.,0.0,4.7
Cc1nc(N/N=C/c2ccc(O)cc2O)cc(N2CCOCC2)n1,-11.5,65.0*,-2.9,0.4,0.0,9.0
C=CCn1c(NCCO)nc2sc3c(c2c1=O)CCC3,36.9*,-3.7,0.2,0.2,0.0,.
C[C@H](CO)N1C[C@H](C)[C@H](CN(C)C(=O)Nc2ccccc2)OCCCC[C@H](C)Oc2ccc(NC(=O)CCC(F)(F)F)cc2C1=O,-3.0,-10.9,1.5,-0.1,-0.1,3.3
CCN(C(=O)c1ccc2c(SCC(=O)O)c3c(nc2c1)CCC3)c1cc(Cl)ccc1OC,4.3,-1.1,50.3*,-0.5,0.0,4.9
COc1cc2c3nnc(-c4ccc(F)cc4)c-3cn(Cc3ccccc3)c2cc1OC,-151.7,-14.1,4.1,-0.1,90.7*,-5.3
Cc1cccc(C)c1Cn1c(C)c(C(=O)NCc2ccc(C#N)cc2)sc1=O,-7.0,.,-3.0,-0.2,0.0,.
CCOc1cccc(-c2cc(NCCc3ccccn3)n3nccc3n2)c1,0.9,.,?,43.3*,0.1,.
CC(C)(O)C#Cc1cccc(-c2nc(C(=O)N3CCN(Cc4ccccc4)CC3)cc3c2[C@@H](CCO)N(S(=O)C(C)(C)C)C3)c1 (stereo not given in full),1.4,2.5,-3.2,-0.3,0.2,2.3
Cc1noc(C)c1NC(=O)N(C)C[C@@H]1Oc2ccc(NC(=O)Nc3ccccc3)cc2CC(=O)N([C@H](C)CO)C[C@H]1C,-2.3,2.8,-6.9,0.2,0.0,-2.8
C[C@H](CO)N1C[C@H](C)[C@@H](CN(C)C(=O)Nc2ccccc2)Oc2c(NC(=O)c3ccncc3)cccc2C1=O,2.7,6.1,42.1*!,0.0,0.4,-0.4
C[C@H](CO)N1C[C@H](C)[C@H](CN(C)Cc2ccc(F)cc2)Oc2ncc(-c3ccc(F)cc3)cc2C1=O,-14.0,.,.,.,0.8,.
O=C(C[n+]1ccccc1)N/N=C/c1ccccc1[N+](=O)[O-],-13.0,.,3.0,43.2*,0.2,-0.1
COc1ccc(NC(=O)CSc2ccc(-c3ccccn3)nn2)cc1OC,9.0,.,-6.7,43.2*,0.0,-7.4
SMILES,FN deposit inh,ARNT-TACC3 inh,DENV2 CPE rescue,FGF22 binding,XiGFP reactiv,SIRT5 inh
O=C(NCCS(=O)(=O)NC1CCCC1)c1ccccc1,0.9,9.9,0.1,0.4,-0.1,16.7*
O=C(CN1CCOCC1)N/N=C/c1ccc(-c2ccc(C(=O)O)cc2)o1,-1.8,-2.9,0.1,-0.2,0.0,16.7*
Cc1ccc(S(=O)(=O)N(C)C[C@H]2OCCCC[C@@H](C)Oc3ccc(NS(=O)(=O)c4ccccc4)cc3C(=O)N([C@H](C)CO)C[C@H]2C)cc1,7.7,-10.3,-3.3,0.2,0.1,19.5*
COc1ccc(-c2ccc3c(c2)[C@H]2[C@H](CCN2C(=O)c2ccccc2F)[C@H](CO)N3C)cc1,1.7,9.5,7.0,-0.4,-0.1,.
CN(C)c1ccc(N=Cc2cccn2C)cc1,4.6,60.2*,14.4,-0.1,0.0,-0.9
Cc1ccccc1NS(=O)(=O)c1ccc(S(=O)(=O)N2CCCC2)cc1,10.1,.,22.4*,-0.2,0.5,1.7
COc1ccc2c3c([nH]c2c1)[C@@H](CO)N(Cc1nccs1)CC31CCN(Cc2cncnc2)CC1,.,.,-0.2,-0.1,0.0,.
C[C@H](CO)N1C[C@H](C)[C@H](CN(C)C(=O)C2CCC2)Oc2ncc(C3=CCCC3)cc2C1=O,.,-8.9,29.7*,-0.1,-0.9,0.6
C[C@H]1CN([C@@H](C)CO)C(=O)c2ccccc2-c2ccccc2CO[C@H]1CN(C)C(=O)Nc1ccc2c(c1)OCO2,-5.7,2.9,0.5,0.3,-0.6,.
CO[C@@H]1CN(C)C(=O)c2cc(NS(C)(=O)=O)ccc2OC[C@H](C)N(C(=O)CN(C)C)C[C@H]1C,-3.1,-3.1,7.3,0.1,0.2,-4.0
C=CCNC(=O)[C@@H]1[C@H]2C(=O)O[C@H](c3ccccc3)[C@H](c3ccccc3)N2[C@H](c2ccccc2OCCO)[C@@]12C(=O)N(C(=O)OCCOC)c1ccccc12,.,1.7,10.3,-0.4,.,1.8
CCCCC(C(=O)O)C(C)CC(=O)Nc1nncs1 (stereo not given),-5.2,4.2,-3.7,43.1*,0.2,-2.5
CCCNC(=O)Nc1ccc2c(c1)C(=O)N(C)C[C@@H](OC)[C@H](C)CN(C(=O)C1CC1)[C@@H](C)CO2,7.8,.,8.8,0.0,-0.7,-5.2
COc1cccc(-c2cnc3c(c2)C(=O)N([C@H](C)CO)C[C@H](C)[C@@H](CN(C)Cc2ccc(F)cc2)O3)c1,.,10.8,-1.4,0.1,-1.4,-4.7
